Screening results deposited in PubChem BioAssay by The Scripps Research Institute Molecular Screening Center.
This is a sample that favours compounds with a hit; in the whole collection about 3.7% have one here.
rCAG binder: binders of r(CAG) RNA repeats, primary screen, biochemical, fluorescence. 370,000 compounds, 1.3% hits. inhibition, % at 3 µM. AID 651821, 2012. r(CAG) RNA repeat, TO-PRO-1 dye displacement fluorescence;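 active = inhibition above the plate cutoff, the mean of all test compounds on that plate plus 3 SD, cut at about 35% in these data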;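 also: higher means more dye released from RNA so lower well fluorescence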
HCV core dimer: inhibitors of HCV core protein dimerization, primary screen, biochemical, TR-FRET, high-throughput; TR-FRET GST/Flag-core106 dimerization, 1536-well; inhibition, % at 5 µM; 300,000 compounds, 0.33% hits;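 active = inhibition above the mean of all tested compounds plus 3 SD, set per screening campaign, cut at about 45% in these data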
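Material: GST/Flag-tagged HCV core106 proteins. Incubation: 4 h, 22.5 °C incubation. Read-out basis: inhibition (%) from 671 over 617 nm ratio. Measured by: TR-FRET, excitation 340 nm, emission 617 and 671 nm.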
NS3 helicase inh: inhibitors of HCV NS3 helicase, primary screen, biochemical, Cy5 molecular beacon fluorescence; NS3 helicase DNA unwinding; Hepatitis C virus NS3 helicase; inhibition, % at 10.9 µM; 290,000 compounds, 0.56% hits;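 active = inhibition above the mean of all tested compounds plus 3 SD, set per campaign, cut at about 35% in these data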
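Control set: DMSO versus 110 µM thioflavine S; Material: NS3 helicase fragment of HCV; Measured by: Cy5 fluorescence at 0 and 60 min, beacon hairpin quenching; Read-out basis: percent inhibition from t60/t0 fluorescence ratio; Times: reaction time 60 min, 25 °C; Repeats: single replicate; Compound dosing: single dose, 10.9 µM nominal final, DMSO 0.8% final.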
TAAR1 antag: human TAAR1 antagonists, primary screen, Fluo-8 calcium fluorescence, CHO RD-HGA16 cells; Trace amine-associated receptor 1 (Homo sapiens), Q96RJ0; antagonist; inhibition, % at 3 µM; 360,000 compounds, 1.5% hits;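 active = inhibition above a per-plate cutoff, the mean inhibition of test compounds on that plate plus 3 SD, cut at about 49% in these data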
Target sequence (Q96RJ0 whole entry, looked up): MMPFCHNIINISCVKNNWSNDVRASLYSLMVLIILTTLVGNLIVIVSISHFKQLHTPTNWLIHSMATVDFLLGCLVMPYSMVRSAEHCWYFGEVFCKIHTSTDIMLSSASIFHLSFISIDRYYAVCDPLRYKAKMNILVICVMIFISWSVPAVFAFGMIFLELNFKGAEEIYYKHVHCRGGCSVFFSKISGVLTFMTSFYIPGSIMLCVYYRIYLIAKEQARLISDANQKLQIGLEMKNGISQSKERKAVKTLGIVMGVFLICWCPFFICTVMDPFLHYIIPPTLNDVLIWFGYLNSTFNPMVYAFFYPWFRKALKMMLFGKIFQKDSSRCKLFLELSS
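System: RD-HGA16 CHO cells with stable hTAAR1 and Gα16 | Probe or stimulus: EC80 β-phenethylamine stimulus | Dosing: 3 µM, single point | Times: Dye loading 75 min at 37 °C, then 30 min room temperature | Measured by: Fluo-8 calcium-sensitive fluorescence | Read-out basis: % inhibition of agonist calcium response | Replicates: n of 1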
TAAR1 agonist: human TAAR1 agonists, primary screen, Fluo-8 calcium fluorescence, CHO RD-HGA16 cells | Trace amine-associated receptor 1 (Homo sapiens), Q96RJ0 | vehicle wells 0%, saturating PEA agonist 100% | activation, % at 3 µM | 360,000 compounds, 0.99% hits;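 active = activation above the mean activation of all test compounds in the run plus 3 SD, cut at about 38% in these data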
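test system = CHO RD-HGA16 cells carrying human TAAR1 plus Gα16 | schedule = 17-24 h seeding, 75 min 37 °C dye, 30 min RT | compound dosing = 3 µM single concentration | control set = DMSO and PEA EC100 | replicates = n 1 | signal = Fluo-8 fluorescence, 5 s baseline then 140 s kinetic read | measure = percent activation vs PEA EC100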
Numbers stand for hits.

Results for CCc1nnc(NC(=O)c2cc(OC)c(OC)cc2[N+](=O)[O-])s1 ?
rCAG binder: inactive; HCV core dimer: inactive; NS3 helicase inh: inactive; TAAR1 antag: inactive; TAAR1 agonist: inactive

What do the screens show for `CCN(CC)S(=O)(=O)c1ccc(N2CCOCC2)c(NC(=O)c2cccc3c(=O)c(C)c(-c4ccccc4)oc23)c1`?
rCAG binder: inactive; HCV core dimer: inactive; TAAR1 antag: 54; TAAR1 agonist: inactive

How did O=C(c1cccc(NS(=O)(=O)c2ccc(Br)cc2)c1)N1CCCCC1 do in these assays?
rCAG binder: inactive; HCV core dimer: inactive; TAAR1 antag: inactive; TAAR1 agonist: inactive

How did Cc1ccc2c(c1)C(=O)C(=O)N2Cc1ccc(C(F)(F)F)cc1 do in these assays?
rCAG binder: inactive; TAAR1 antag: 55.5; TAAR1 agonist: inactive

Results for N#C/C(=C/c1cccn1-c1cccc(C(=O)O)c1)c1ccc(F)cc1 ?
rCAG binder: 50.1; NS3 helicase inh: inactive; TAAR1 antag: inactive; TAAR1 agonist: inactive

How did CCN(CC)S(=O)(=O)c1ccc(N2CCOCC2)c(NC(=O)c2ccc3ccccc3c2)c1 do in these assays?
rCAG binder: inactive; HCV core dimer: inactive; NS3 helicase inh: inactive; TAAR1 antag: inactive; TAAR1 agonist: inactive

Results for CCn1cc(C(=O)NCc2ccco2)c(=O)c2cc(F)c(N3CCN(C(=O)c4ccco4)CC3)cc21 ?
rCAG binder: inactive; HCV core dimer: 55.9; NS3 helicase inh: inactive; TAAR1 antag: inactive; TAAR1 agonist: inactive

What do the screens show for `Cc1cc(C)c(NC(=O)c2ccc3c(c2)NC(=O)C(C)S3)c(C)c1` (stereo not drawn)?
rCAG binder: inactive; TAAR1 antag: inactive; TAAR1 agonist: inactive

How did COc1ccc(NC(=O)c2cc(-c3ccncc3)nc3ccc(Br)cc23)cc1OC do in these assays?
rCAG binder: inactive; HCV core dimer: inactive; NS3 helicase inh: inactive; TAAR1 antag: 53; TAAR1 agonist: inactive

What do the screens show for `CCc1ccc(CNC(=O)CCC(=O)n2ncc3cc(C)ccc32)cc1`?
rCAG binder: inactive; HCV core dimer: inactive; NS3 helicase inh: inactive; TAAR1 antag: inactive; TAAR1 agonist: 46.6

What do the screens show for `COCCN(Cc1ccc(C)cc1)C(=O)[C@@H](Cc1ccccc1)NC(=O)[C@H]1O[C@@H](n2ccc(=O)[nH]c2=O)[C@H](O)[C@@H]1O`?
rCAG binder: inactive; TAAR1 antag: inactive; TAAR1 agonist: inactive

How did Cc1ccc(-c2csc3ncnc(OCC(=O)NC(=O)NCc4ccco4)c23)cc1 do in these assays?
rCAG binder: inactive; HCV core dimer: 49; NS3 helicase inh: inactive; TAAR1 antag: inactive; TAAR1 agonist: inactive

Results for COc1ccc(-c2cc(C(=O)N/N=C/c3ccc(OC)c(COCC(F)(F)C(F)F)c3)c3ccccc3n2)c(OC)c1 ?
rCAG binder: inactive; HCV core dimer: 58; NS3 helicase inh: inactive; TAAR1 antag: inactive; TAAR1 agonist: inactive

What do the screens show for `Cc1ccc(C)c(NC(=O)CNS(=O)(=O)c2ccc3[nH]c(=O)oc3c2)c1`?
rCAG binder: inactive

What do the screens show for `Fc1ccc(-c2nc3ccccn3c2NCc2ccc3c(c2)OCO3)cc1`?
rCAG binder: inactive; HCV core dimer: inactive; NS3 helicase inh: inactive; TAAR1 antag: inactive; TAAR1 agonist: inactive

How did O=C(COC(=O)c1c2c(nc3ccccc13)CCCC2)Nc1ccc2c(c1)OCO2 do in these assays?
rCAG binder: inactive; HCV core dimer: inactive; NS3 helicase inh: inactive; TAAR1 antag: 53.7; TAAR1 agonist: inactive

Results for CCCOc1ccc(Br)cc1CSC(=N)N ?
rCAG binder: inactive; HCV core dimer: inactive; NS3 helicase inh: inactive; TAAR1 antag: 50.4; TAAR1 agonist: 80.5

How did O=C(O)c1ccc(-c2ccc(/C=C3\NC(=O)N(Cc4ccc(Cl)cc4)C3=O)o2)cc1Cl do in these assays?
rCAG binder: 53; NS3 helicase inh: inactive; TAAR1 antag: inactive; TAAR1 agonist: inactive

How did O=S(c1ccccc1O)S(=O)c1ccccc1O (stereo not drawn) do in these assays?
rCAG binder: 72.3; TAAR1 antag: inactive; TAAR1 agonist: inactive

How did CCNC(=O)CON=C1c2ccccc2-c2ccccc21 do in these assays?
rCAG binder: inactive; HCV core dimer: inactive; NS3 helicase inh: inactive; TAAR1 antag: inactive; TAAR1 agonist: inactive

How did CN(C)/C=C/C(=O)/C=C/c1cn(-c2ncc(C(F)(F)F)cc2Cl)c2ccccc12 do in these assays?
rCAG binder: inactive; HCV core dimer: 57.8; NS3 helicase inh: inactive; TAAR1 antag: inactive; TAAR1 agonist: inactive

What do the screens show for `CCCCC#Cc1ccccc1COC[B-](F)(F)F`?
rCAG binder: inactive; TAAR1 antag: inactive; TAAR1 agonist: inactive

Results for COc1ccc(S(=O)(=O)N2CCCc3nc(-c4ccc(Br)cc4)ccc32)cc1 ?
rCAG binder: inactive; TAAR1 antag: inactive; TAAR1 agonist: inactive

How did O=C(COC(=O)C1CCC1)Nc1ccc(Cl)cn1 do in these assays?
rCAG binder: inactive; TAAR1 antag: inactive; TAAR1 agonist: inactive

How did NC(=O)c1ccsc1NC(=O)COC(=O)Cc1ccccc1[N+](=O)[O-] do in these assays?
rCAG binder: inactive; TAAR1 antag: inactive; TAAR1 agonist: inactive

Results for COc1ccc(OC)c(-c2cc(C3CCN(c4cc(Cl)nc(N)n4)CC3)[nH]n2)c1 ?
rCAG binder: inactive; HCV core dimer: inactive; NS3 helicase inh: inactive; TAAR1 antag: 55.9; TAAR1 agonist: inactive

What do the screens show for `COc1ccc(NC(=O)COC(=O)/C=C/c2cccs2)c(OC)c1`?
rCAG binder: inactive; TAAR1 antag: inactive; TAAR1 agonist: inactive

How did O=C1CC(=O)N(CCNc2ncc(C(F)(F)F)cc2Cl)C(=O)N1 do in these assays?
rCAG binder: 51.4; HCV core dimer: inactive; NS3 helicase inh: inactive; TAAR1 antag: inactive; TAAR1 agonist: inactive

What do the screens show for `O=C(C(=O)N1CCN(C(=O)c2cc(C(F)(F)F)cc(C(F)(F)F)c2)CC1)c1cccc(C(F)(F)F)c1`?
rCAG binder: inactive; TAAR1 antag: inactive; TAAR1 agonist: inactive

Results for COC(=O)[C@]12C[C@H](CC(=O)N3CCN(C(=O)c4ccco4)CC3)C(=O)N(CCC3=CCCCC3)C1=C[C@H](C1CCCC1)O[C@@H]2C ?
rCAG binder: inactive

How did Cc1ccc(-n2nc3c(=O)n(CCCC(=O)NCCc4ccccc4C)nc(C)c3c2C)cc1 do in these assays?
rCAG binder: inactive; HCV core dimer: inactive; NS3 helicase inh: inactive; TAAR1 antag: inactive; TAAR1 agonist: 40.4

What do the screens show for `Cc1ccc(S(=O)(=O)Nc2cc(C(F)(F)F)ccc2N2CCOCC2)cc1C`?
rCAG binder: inactive; HCV core dimer: inactive; NS3 helicase inh: inactive; TAAR1 antag: inactive; TAAR1 agonist: inactive

How did Clc1ccc(-n2nnnc2-c2cnc(-c3ccncc3)nc2-c2cccs2)cc1 do in these assays?
rCAG binder: inactive; HCV core dimer: inactive; NS3 helicase inh: inactive; TAAR1 antag: inactive; TAAR1 agonist: inactive

What do the screens show for `Cc1cc(/C=N/NC(=O)c2cc3ccccc3o2)c(C)n1C`?
rCAG binder: inactive; HCV core dimer: inactive; NS3 helicase inh: inactive; TAAR1 antag: 54; TAAR1 agonist: inactive

Results for Cc1ccc(NC(=O)c2cc(-c3ccco3)nc3ccccc23)cc1S(=O)(=O)N1CCOCC1 ?
rCAG binder: inactive; HCV core dimer: 69; NS3 helicase inh: inactive; TAAR1 antag: inactive; TAAR1 agonist: inactive
